Results published in ChEMBL document CHEMBL4138314, “Synthesis and Evaluation of N-Phenyl-3-sulfamoyl-benzamide Derivatives as Capsid Assembly Modulators Inhibiting Hepatitis B Virus (HBV)” (J Med Chem, 2018).
Converted amounts (≈) assume the structure as drawn. The source made the active and inactive calls. The calls are words filed in the database; no cut-off is given here.

Assays:
[1] = Oral bioavailability in C57BL/6 mouse at 10 mg/kg by LC-MS/MS analysis; type: ADME, organism-based; conditions: in vivo
Method in brief: (§1)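 Single-dose PK in C57BL/6 mice given compound intravenously and orally, with oral doses of 10 and 50 mg/kg. Plasma clearance, volume of distribution and oral bioavailability were derived from the plasma profiles.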

[2] = Half life in humanized mouse at 50 mg/kg, sc measured on day 1 post dose by LC-MS/MS analysis; type: ADME, organism-based; conditions: in vivo
[3] = Plasma concentration in humanized mouse at 200 mg/kg, sc after 24 hrs by LC-MS/MS analysis; type: ADME, organism-based
[4] = Drug metabolism in human primary hepatocytes assessed as cleavage of N-phenylamide; type: ADME, cell-based, Hepatocyte
Method in brief: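 Compound incubated with primary hepatocytes and checked for cleavage of the N-phenylamide bond.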

[5] = AUC (0 to infinity) in humanized mouse at 50 mg/kg, sc measured on day 1 post dose by LC-MS/MS analysis; type: ADME, organism-based; design: dose 50 mg/kg, time infinity, route subcutaneous; conditions: in vivo
Mus musculus = assay: Hepatotoxicity in chimeric mouse with humanized liver infected with HBV genotype D assessed as decrease in human albumin level in mouse serum at 200 mg/kg, sc qd for 28 days; type: toxicity, organism-based; conditions: in vivo, 672 h
Method in brief: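 Cytotoxicity to human hepatocytes was judged in HBV genotype D-infected chimeric mice (≥70% human hepatocyte replacement) by tracking serum human albumin over time. Dosing was once daily for 28 days at 200 mg/kg s.c., with oral saline and oral entecavir 0.03 mg/kg as controls.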

Hepatitis B virus = assay: Antiviral activity against Hepatitis B virus infected in human HepG2.117 cells assessed as inhibition of viral DNA level after 3 days by real time PCR; type: functional, organism-based; conditions: HepG2.117, 72 h
Cytochrome P450 3A4 = Cytochrome P450 3A4 (Homo sapiens, UniProt P08684); assay: Inhibition of CYP3A4 (unknown origin); type: ADME
Cytochrome P450 3A4, sequence (P08684 whole entry): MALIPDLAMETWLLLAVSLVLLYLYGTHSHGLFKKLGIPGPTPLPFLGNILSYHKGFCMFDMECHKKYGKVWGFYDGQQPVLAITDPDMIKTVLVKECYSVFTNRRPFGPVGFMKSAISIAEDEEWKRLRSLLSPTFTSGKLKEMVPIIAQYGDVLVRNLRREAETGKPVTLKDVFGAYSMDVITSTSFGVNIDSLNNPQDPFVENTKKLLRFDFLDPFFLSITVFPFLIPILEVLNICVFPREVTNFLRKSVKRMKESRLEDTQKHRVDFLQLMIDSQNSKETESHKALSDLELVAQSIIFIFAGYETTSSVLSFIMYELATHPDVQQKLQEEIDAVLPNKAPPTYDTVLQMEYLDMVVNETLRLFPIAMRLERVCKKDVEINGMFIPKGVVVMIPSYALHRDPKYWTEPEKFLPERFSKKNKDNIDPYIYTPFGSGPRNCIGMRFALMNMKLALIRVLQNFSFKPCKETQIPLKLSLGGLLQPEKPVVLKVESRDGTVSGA

[6] = Tmax in C57BL/6 mouse at 10 mg/kg, po by LC-MS/MS analysis; type: ADME, organism-based; conditions: in vivo; method in brief: as §1
[7] = Half life in humanized mouse at 50 mg/kg, sc for 8 days measured on day 8 post last dose by LC-MS/MS analysis; type: ADME, organism-based; conditions: in vivo
[8] = Tmax in humanized mouse at 200 mg/kg, sc measured on day 1 post dose by LC-MS/MS analysis; type: ADME, organism-based; conditions: in vivo
[9] = Unbound fraction in human plasma; type: ADME, cell-free
[10] = biological target: 5-hydroxytryptamine receptor 2B (Homo sapiens, UniProt P41595); assay: Antagonist activity at 5-HT2B (unknown origin); type: functional
5-hydroxytryptamine receptor 2B, sequence (P41595 whole entry): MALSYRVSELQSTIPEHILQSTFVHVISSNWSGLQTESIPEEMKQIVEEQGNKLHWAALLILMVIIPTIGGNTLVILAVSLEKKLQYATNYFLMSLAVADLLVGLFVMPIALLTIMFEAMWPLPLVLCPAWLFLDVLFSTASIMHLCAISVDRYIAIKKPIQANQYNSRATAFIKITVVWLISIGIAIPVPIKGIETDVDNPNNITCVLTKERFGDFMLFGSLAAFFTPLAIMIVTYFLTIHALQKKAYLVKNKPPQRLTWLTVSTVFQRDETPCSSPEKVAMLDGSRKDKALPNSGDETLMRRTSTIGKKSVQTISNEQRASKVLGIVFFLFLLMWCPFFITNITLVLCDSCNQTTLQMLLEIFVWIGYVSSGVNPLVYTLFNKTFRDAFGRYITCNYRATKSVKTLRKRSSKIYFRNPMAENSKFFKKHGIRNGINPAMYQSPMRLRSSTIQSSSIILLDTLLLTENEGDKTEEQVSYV
Method in brief: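 Receptor/ion channel/transporter panel of 80 targets screened at 10 µM, giving percent effect at 5-HT2B; follow-up 5-HT2B functional testing in agonist and antagonist modes, with antagonist IC50 determined.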

[11] = Half life in humanized mouse at 200 mg/kg, sc measured on day 1 post dose by LC-MS/MS analysis; type: ADME, organism-based; conditions: in vivo
[12] = Drug uptake in C57BL/6 mouse plasma at 50 mg/kg, sc after 24 hrs by LC-MS/MS analysis; type: ADME, organism-based
Method in brief: (§2)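 C57BL/6 mice dosed subcutaneously once at 50 mg/kg, given to bypass first-pass metabolism; compound measured in plasma (ng/mL) and liver (ng/g) 24 h after dosing.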

[13] = Cmax in humanized mouse at 200 mg/kg, sc measured on day 1 post dose by LC-MS/MS analysis; type: ADME, organism-based; design: dose 200 mg/kg, route subcutaneous; conditions: in vivo
[14] = Half life in C57BL/6 mouse at 50 mg/kg, po by LC-MS/MS analysis; type: ADME, organism-based; conditions: in vivo
Method in brief: (§3)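 Single-dose PK in C57BL/6 mice after intravenous or oral dosing, with oral doses of 10 and 50 mg/kg; plasma clearance and volume of distribution taken from the i.v. arm.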

HBV genotype D [15] = assay: Antiviral activity against HBV genotype D infected in chimeric mouse with humanized liver assessed as reduction in HBsAg level at 200 mg/kg, sc qd for 28 days; type: functional, organism-based; conditions: hepatitis B virus genotype D
Method in brief: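 HBV genotype D-infected humanized-liver chimeric mice (≥70% human hepatocyte replacement) were dosed once daily for 28 days at 200 mg/kg s.c., with oral saline and oral entecavir 0.03 mg/kg as controls. Serum HBeAg and HBsAg were followed over the study.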

[16] = Drug metabolism in human liver microsomes at 1 uM after 15 mins by LC-MS/MS analysis; type: ADME, microsome; conditions: read-out: Drug metabolism
Method in brief: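 Compound incubated 15 min with human or mouse liver microsomes; stability expressed as percent turnover (metabolised) at 15 min.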

HBV genotype D [17] = assay: Antiviral activity against HBV genotype D infected in chimeric mouse with humanized liver assessed as log reduction in viral DNA level in serum at 200 mg/kg, sc qd for 28 days by RT-PCR method; type: functional, hepatitis B virus genotype D
Method in brief: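 HBV genotype D-infected chimeric mice with humanized liver (human hepatocyte replacement index ≥70%, judged by serum human albumin). Dosing was once daily for 28 days: test article 200 mg/kg s.c., entecavir 0.03 mg/kg oral as positive control, and oral saline as negative control. The read-out was serum HBV DNA (copies/mL), given as mean log change from baseline at day 29.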

[18] = Plasma concentration in humanized mouse at 50 mg/kg, sc after 24 hrs by LC-MS/MS analysis; type: ADME, organism-based
[19] = Half life in C57BL/6 mouse at 2.5 mg/kg, iv by LC-MS/MS analysis; type: ADME, organism-based; conditions: in vivo; method in brief: as §3
[20] = Inhibition of sodium channel (unknown origin); design: species or system Homo sapiens
[21] = Tmax in humanized mouse at 200 mg/kg, sc for 8 days measured on day 8 post last dose by LC-MS/MS analysis; type: ADME, organism-based; conditions: in vivo
[22] = Kinetic solubility of the compound at pH 7.4 after 4 hrs by UPLC-UV analysis; type: physicochemical; conditions: buffer, read-out: Kinetic_solubility
[23] = Oral bioavailability in C57BL/6 mouse at 50 mg/kg by LC-MS/MS analysis; type: ADME, organism-based; conditions: in vivo; method in brief: as §1
Salmonella typhimurium = assay: Genotoxicity in Salmonella typhimurium by Ames test; type: toxicity, organism-based; conditions: salmonella enterica subsp. enterica serovar typhimurium
[24] = Tmax in humanized mouse at 50 mg/kg, sc measured on day 1 post dose by LC-MS/MS analysis; type: ADME, organism-based; conditions: in vivo
[25] = Drug uptake in C57BL/6 mouse liver at 50 mg/kg, sc after 24 hrs by LC-MS/MS analysis; type: ADME, organism-based; conditions: read-out: Drug uptake; method in brief: as §2
[26] = Drug uptake in humanized mouse liver at 200 mg/kg, sc after 24 hrs by LC-MS/MS analysis; type: ADME, organism-based; conditions: read-out: Drug uptake
Method in brief: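 Uninfected humanized mice given 50 or 200 mg/kg subcutaneously once daily as a methocel suspension for 8 days; liver concentration measured 24 h after dosing.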

## Cc1cc(NC(=O)c2cccc(S(=O)(=O)N[C@H]3CCOC3)c2)ccc1F
[1]
  bioavailability: 40%
[2]
  half-life: 1.1 h
[3]
  concentration at 24 h: 1820 ng/mL
[4]
  Drug metabolism: Metabolite_Notdetected
[5]
  AUC(0-inf): 4780 ng·h/mL
Mus musculus
  Activity: Non-Toxic
Hepatitis B virus
  EC50: 0.43 µM
Cytochrome P450 3A4
  IC50: > 10 µM
[6]
  Tmax: 0.5 h
[7]
  half-life: 6.2 h
[8]
  Tmax: 0.8 h
[9]
  fraction unbound: 0.081
[10]
  IC50: 4 to 5.6 µM
[11]
  half-life: 5.6 h
[12]
  concentration at 24 h: 102 ng/mL
[13]
  Cmax: 2110 ng/mL
[14]
  half-life: 2.4 h
HBV genotype D [15]
  Activity: inactive
[16]
  metabolised at 0.25 h, 1 µM: 26%
HBV genotype D [17]
  log(activity): 2.77
[18]
  concentration at 24 h: 167 ng/mL
[19]
  half-life: 0.42 h
[20]
  IC50: > 10 µM
[21]
  Tmax: 1 h
[22]
  solubility kinetic at 4 h: 82 µM (≈ 31 µg/mL)
[23]
  bioavailability: 66%
Salmonella typhimurium
  Activity: Non-Toxic
[24]
  Tmax: 1 h
[25]
  concentration at 24 h: 1300 ng/g
[26]
  concentration at 24 h: 4880 ng/g
